From ChEMBL document CHEMBL2040734, “Benzothiazoles: search for anticancer agents” (2012)

Columns and labels:
Format in all cases: functional
HCT-116 = test: Cytotoxicity against human HCT116 cells assessed as cell growth at 10 '-5 M after 48 hrs by sulforhodamine B assay; conditions: HCT-116, 48 h, read-out: Activity
In short: (§1)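 Primary one-dose screen across the NCI 60-line panel at 10 µM. Cells were grown in RPMI 1640 with 5% FBS and 2 mM L-glutamine and held 24 h before drug. Drug was diluted from a DMSO concentrate. Exposure was 48 h at 37 °C, 5% CO2. Cells were fixed with TCA and stained with SRB, with absorbance read at 515 nm. Percent growth was calculated against time-zero and untreated control.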

TK-10 = test: Cytotoxicity against human TK10 cells assessed as cell growth at 10 uM after 48 hrs by sulforhodamine B assay; conditions: TK-10, 48 h, read-out: Activity
PC-3 = test: Cytotoxicity against human PC3 cells assessed as cell growth at 10 uM after 48 hrs by sulforhodamine B assay; conditions: PC-3, 48 h, read-out: Activity
NCI-H23 = test: Cytotoxicity against human NCI-H23 cells assessed as cell growth at 100 uM after 48 hrs by sulforhodamine B assay; conditions: NCI-H23, 48 h, read-out: Activity
SNB-19 [1] = test: Cytotoxicity against human SNB19 cells assessed as cell growth at 100 uM after 48 hrs by sulforhodamine B assay; conditions: SNB-19, 48 h, read-out: Activity
MDA-MB-231 = test: Cytotoxicity against human MDA-MB-231 cells assessed as cell growth at 1 uM after 48 hrs by sulforhodamine B assay; conditions: MDA-MB-231, 48 h, read-out: Activity
Malme-3M = test: Cytotoxicity against human MALME-3M cells assessed as cell growth at 1 uM after 48 hrs by sulforhodamine B assay; conditions: read-out: Activity
UACC-62 = test: Cytotoxicity against human UACC62 cells assessed as cell growth at 10 '-5 M after 48 hrs by sulforhodamine B assay; conditions: UACC-62, 48 h, read-out: Activity
UACC-257 [2] = test: Cytotoxicity against human UACC257 cells assessed as cell growth at 10 '-5 M after 48 hrs by sulforhodamine B assay; conditions: UACC-257, 48 h, read-out: Activity
MCF7 [3] = test: Cytotoxicity against human MCF7 cells assessed as cell growth at 0.1 uM after 48 hrs by sulforhodamine B assay; conditions: MCF7, 48 h, read-out: Activity
CCRF-CEM = test: Cytotoxicity against human CCRF-CEM cells assessed as cell growth at 0.1 uM after 48 hrs by sulforhodamine B assay; conditions: read-out: Activity
In short: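 CCRF-CEM suspension leukemia cells in RPMI 1640 with 5% FBS and 2 mM L-glutamine, plated 24 h before dosing. Five concentrations (0.01–100 µM) were applied from a DMSO stock for 48 h at 37 °C. Settled cells were fixed with 80% TCA (final 16%) and stained with SRB, with read-out at 515 nm. Percent growth was derived from time-zero and control absorbances.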

A549 [4] = test: Cytotoxicity against human A549 cells assessed as cell growth at 0.01 uM after 48 hrs by sulforhodamine B assay; conditions: A549, 48 h, read-out: Activity
In short: (§2)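 NCI-60 five-dose screen. Cells were grown in RPMI 1640 with 5% FBS and 2 mM L-glutamine and preincubated 24 h. Compound (DMSO stock) was tested at 0.01, 0.1, 1, 10 and 100 µM for 48 h at 37 °C. Cells were fixed in situ with cold TCA (final 10%) and stained with 0.4% SRB. A515 was read, and percent growth was calculated against time-zero and control plates.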

SF-295 = test: Cytotoxicity against human SF295 cells assessed as cell growth at 100 uM after 48 hrs by sulforhodamine B assay; conditions: SF-295, 48 h, read-out: Activity
MOLT-4 = test: Cytotoxicity against human MOLT4 cells assessed as cell growth at 0.1 uM after 48 hrs by sulforhodamine B assay; conditions: MOLT-4, 48 h, read-out: Activity
MCF7 [5] = test: Cytotoxicity against human MCF7 cells assessed as cell growth at 10 uM after 48 hrs by sulforhodamine B assay; conditions: MCF7, 48 h, read-out: Activity
EKVX = test: Cytotoxicity against human EKVX cells assessed as cell growth at 10 '-5 M after 48 hrs by sulforhodamine B assay; conditions: read-out: Activity; in short: as §1
A549 [6] = test: Cytotoxicity against human A549 cells assessed as cell growth at 0.1 uM after 48 hrs by sulforhodamine B assay; conditions: A549, 48 h, read-out: Activity; in short: as §2
MDA-MB-435 = test: Cytotoxicity against human MDA-MB-435 cells assessed as cell growth at 10 '-5 M after 48 hrs by sulforhodamine B assay; conditions: MDA-MB-435, 48 h, read-out: Activity
A549 [7] = test: Cytotoxicity against human A549 cells assessed as cell growth at 10 uM after 48 hrs by sulforhodamine B assay; conditions: A549, 48 h, read-out: Activity; in short: as §2
A498 = test: Cytotoxicity against human A498 cells assessed as cell growth at 10 uM after 48 hrs by sulforhodamine B assay; conditions: A498, 48 h, read-out: Activity; in short: as §2
M14 = test: Cytotoxicity against human M14 cells assessed as cell growth at 0.1 uM after 48 hrs by sulforhodamine B assay; conditions: M14, 48 h, read-out: Activity
SN12C = test: Cytotoxicity against human SN12C cells assessed as cell growth at 1 uM after 48 hrs by sulforhodamine B assay; conditions: read-out: Activity
SNB-19 [8] = test: Cytotoxicity against human SNB19 cells assessed as cell growth at 10 uM after 48 hrs by sulforhodamine B assay; conditions: SNB-19, 48 h, read-out: Activity
KM12 = test: Cytotoxicity against human KM12 cells assessed as cell growth at 10 uM after 48 hrs by sulforhodamine B assay; conditions: KM12, 48 h, read-out: Activity
NCI/ADR-RES = test: Cytotoxicity against human NCI/ADR-RES cells assessed as cell growth at 10 '-5 M after 48 hrs by sulforhodamine B assay; conditions: read-out: Activity
HL-60(TB) = test: Cytotoxicity against human HL-60(TB) cells assessed as cell growth at 100 uM after 48 hrs by sulforhodamine B assay; conditions: HL-60, 48 h, read-out: Activity
In short: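 NCI five-dose screen on the HL-60(TB) leukaemia line, grown in RPMI 1640 with 5% FBS and 2 mM L-glutamine and plated for 24 h before dosing. DMSO stocks were diluted in medium. Cells were exposed 48 h at 37 °C, then settled cells were fixed in 16% TCA (final) and stained with SRB, absorbance 515 nm. Percent growth = (Ti−Tz)/(C−Tz)×100, or (Ti−Tz)/Tz×100 when Ti<Tz.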

MDA-MB-468 = test: Cytotoxicity against human MDA-MB-468 cells assessed as cell growth at 1 uM after 48 hrs by sulforhodamine B assay; conditions: MDA-MB-468, 48 h, read-out: Activity
SK-MEL-28 = test: Cytotoxicity against human SK-MEL-28 cells assessed as cell growth at 0.1 uM after 48 hrs by sulforhodamine B assay; conditions: SK-MEL-28, 48 h, read-out: Activity
ACHN = test: Cytotoxicity against human ACHN cells assessed as cell growth at 100 uM after 48 hrs by sulforhodamine B assay; conditions: read-out: Activity; in short: as §2
UACC-257 [9] = test: Cytotoxicity against human UACC257 cells assessed as cell growth at 0.01 uM after 48 hrs by sulforhodamine B assay; conditions: UACC-257, 48 h, read-out: Activity

| Compound | growth at 10 µM (HCT-116) [%] | growth at 10 µM (TK-10) [%] | growth at 10 µM (PC-3) [%] | growth at 100 µM (NCI-H23) [%] | growth at 100 µM (SNB-19 [1]) [%] | growth at 1 µM (MDA-MB-231) [%] | growth at 1 µM (Malme-3M) [%] | growth at 10 µM (UACC-62) [%] | growth at 10 µM (UACC-257 [2]) [%] | growth at 0.1 µM (MCF7 [3]) [%] | growth at 0.1 µM (CCRF-CEM) [%] | growth at 0.01 µM (A549 [4]) [%] | growth at 100 µM (SF-295) [%] | growth at 0.1 µM (MOLT-4) [%] | growth at 10 µM (MCF7 [5]) [%] | growth at 10 µM (EKVX) [%] | growth at 0.1 µM (A549 [6]) [%] | growth at 10 µM (MDA-MB-435) [%] | growth at 10 µM (A549 [7]) [%] | growth at 10 µM (A498) [%] | other results |
| --- | --- | --- | --- | --- | --- | --- | --- | --- | --- | --- | --- | --- | --- | --- | --- | --- | --- | --- | --- | --- | --- |
| Cc1ccc2nc(Nc3c(C)cccc3C)sc2c1 | 19.4 | 71 | 49 | 65 | 30 | 37 | 57 | 35.7 | 56.1 | 92 | 89 | 103 | 14 | 111 | 19 | 54.1 | 108 | -23.7 | 44 | -1 | growth at 0.1 µM (M14): 104%; growth at 1 µM (SN12C): 65%; growth at 10 µM (SNB-19 [8]): 47%; growth at 10 µM (KM12): 30%; growth at 10 µM (NCI/ADR-RES): 4.04%; growth at 100 µM (HL-60(TB)): 53%; growth at 1 µM (MDA-MB-468): 21%; growth at 0.1 µM (SK-MEL-28): 92%; growth at 100 µM (ACHN): 49%; growth at 0.01 µM (UACC-257 [9]): 101% |
| Clc1cccc(Cl)c1Nc1nc2cccc(Cl)c2s1 | -87.1 | -86 | -68 | -58 | -63 | 17 | 52 | -62.9 | -33.3 | 87 | 93 | 103 | -51 | 109 | -86 | -7.99 | 99 | -55.9 | -65 | -97 | growth at 0.1 µM (M14): 101%; growth at 1 µM (SN12C): 46%; growth at 10 µM (SNB-19 [8]): -74%; growth at 10 µM (KM12): -96%; growth at 10 µM (NCI/ADR-RES): -37.3%; growth at 100 µM (HL-60(TB)): -57%; growth at 1 µM (MDA-MB-468): 23%; growth at 0.1 µM (SK-MEL-28): 94%; growth at 100 µM (ACHN): -100%; growth at 0.01 µM (UACC-257 [9]): 102% |
